From PubChem
Rows were chosen to be rich in hits. Some 1.8% of all compounds tested hit in one or more screens of this group.
GSTO1 counter: counter-screen for RBBP9 inhibitors: inhibitors of human GSTO1 | P78417 | AID 1974 | inhibition, % at 5.96 µM | 300,000 compounds, 1.1% hits | recombinant GSTO1, activity-based probe fluorescence polarization;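 active = inhibition above the campaign mean inhibition plus 3 SD, cut at about 35% in these data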;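 note: 0% = GSTO1-1 with DMSO and 100% = wells lacking GSTO1-1 enzyme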
proCasp7 act: counter-screen: procaspase-7 (human) activation; recombinant procaspase-7, Ac-DEVD-pNA absorbance 405 nm; D23A/D198A/D206A triple mutant, cannot self-cleave; scale: DMSO 0, 5 µM enzyme 100; 330,000 compounds, 0.093% hits; activation, % at 8.5 µM; P55210; AID 463210;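 active = percent activation above the screen-wide mean plus 3 SD, cut at about 25% in these data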
Target sequence (P55210 whole entry D23A/D198A/D206A): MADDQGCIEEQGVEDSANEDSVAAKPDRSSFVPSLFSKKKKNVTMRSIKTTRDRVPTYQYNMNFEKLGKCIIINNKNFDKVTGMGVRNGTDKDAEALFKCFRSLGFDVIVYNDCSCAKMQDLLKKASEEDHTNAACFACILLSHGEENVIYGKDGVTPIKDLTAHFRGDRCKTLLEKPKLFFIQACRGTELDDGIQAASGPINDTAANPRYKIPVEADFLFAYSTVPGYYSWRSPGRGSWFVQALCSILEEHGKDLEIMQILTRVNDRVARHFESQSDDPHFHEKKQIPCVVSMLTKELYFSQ
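System: Procaspase-7 triple mutant (PC-7 D3A); measure: % activation from two-timepoint absorbance difference, scaled to controls; times: 1 h compound preincubation, 2 h substrate cleavage, 25 °C; also added: Ac-DEVD-pNA substrate, 400 µM as added; measured by: Epi-absorbance of released pNA at 405 nm, two timepoints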
ZTA counter: ZTA (EBV) inhibition in EBNA-1 counter-screen; ZTA-DNA binding, fluorescence polarization; inhibition, % at 11 µM; 320,000 compounds, 0.15% hits; in the data active = inhibition above about 33%
Apaf-1 inh: human Apaf-1 inhibition | O14727 | reconstituted apoptosome caspase-3 activity, DEVD-Rh110 fluorescence | inhibition, % at 20 µM | 330,000 compounds, 0.71% hits | AID 489030; active = inhibition of at least 40% at 20 µM;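 note: plate controls were DMSO wells for no effect and DEVD-CHO caspase inhibitor wells for full effect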
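Material: reconstituted apoptosome with Apaf-1, cytochrome c, caspase-9, procaspase-3, dATP / Buffer or medium: pH 7.5 Hepes buffer with CHAPS, BSA, DTT / Also added: cytochrome c with DEVD-Rh110 / Schedule: compound with Apaf-1, dATP, procaspase-3 30 min, then 50 min reaction, room temperature / Technique: rhodamine 110 fluorescence at Ex 480/Em 540 nm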
EBNA-1 inh: blocks EBNA-1 binding to DNA; EBNA-1 DNA binding, fluorescence polarization; inhibition, % at 14.8 µM; 300,000 compounds, 0.34% hits; AID 1950; in the data active = inhibition above about 28%
proCasp3 act: activates human procaspase-3 | P42574 | recombinant procaspase-3 D3A, Ac-DEVD-pNA absorbance 405 nm | activation, % at 8.5 µM | 330,000 compounds, 0.11% hits | AID 463141;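 active = activation above the mean of all tested compounds plus 3 SD, cut at about 21% in these data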;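 note: 0% = DMSO alone and 100% = DMSO wells spiked with extra 5 µM PC-3 D3A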
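Test system: Procaspase-3 D3A mutant; medium: Zinc-free HEPES/NaCl buffer with 0.01% Triton X-100 at pH 7.4; reagent: DEVD-pNA substrate; doses: one concentration, 8.5 µM nominal, 0.8% DMSO; times: 1 h preincubation plus 2 h reaction at 25 °C; signal: Epi-absorbance at 405 nm of released p-nitroaniline, 0 and 120 min; replicates: singlicate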
Apaf-1 inh conf: confirmation of Apaf-1 inhibitors. 1,800 compounds, 25% hits. AID 504614. inhibition, % at 20 µM. shares compounds with Apaf-1 inh. reconstituted apoptosome, caspase-3 DEVD-Rh110 fluorescence;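 active = mean inhibition of at least 40% at 20 µM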;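 note: plate controls were DMSO wells for no effect and DEVD-CHO caspase inhibitor control wells for full effect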
Rh110 quench: Rh110 signal interference in Apaf-1 inhibitor counter-screen; shares compounds with Apaf-1 inh; Rh110 fluorescence interference, quenched caspase reaction; activation (fluorescence interference), % at 20 µM; 1,800 tested, under 10 active;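 active = signal rise of 40% or more at 20 µM, treated as a fluorescence artifact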
Apaf1 inh interf: shows fluorescence interference in the Apaf-1 inhibitor assay format | fluorescence interference counterscreen, Apaf-1 assay format | 460 tested, under 10 active | IC50, µM | shares compounds with Apaf-1 inh; call rule not given here
An asterisk follows results filed as active; x = not tested or not shown.

SMILES	GSTO1 counter	proCasp7 act	ZTA counter	Apaf-1 inh	EBNA-1 inh	proCasp3 act	Apaf-1 inh conf	Rh110 quench	others
CCn1c(=O)c2cc(C(=O)N(C)c3cc(C)ccc3OC)sc2c2ccccc21	-11	-4	0	53*	-25	3	26	7
O=C(COC(=O)Cc1cccc(F)c1)NCCc1ccccc1	x	12	-1	-11	x	9	x	x
CCOC(=O)c1c(NC(=O)c2cccs2)sc(C)c1CC	3	-1	2	51*	-1	-6	13	9
COc1ccc2c(c1)Cc1sc(NC(=O)c3cccs3)nc1-2	5	-4	-5	87*	5	-6	44*	2	Apaf1 inh interf=>100
COc1ccc(-c2sc3ccccc3c2-c2ccc(OCCN3CCCCC3)cc2)cc1	x	7	x	55*	x	6	16	5
COc1ccc(N(CCOc2ccccc2)S(=O)(=O)c2ccccc2)cc1	x	-7	0	0	x	3	x	x
CSc1ccc(-c2sc(Nc3ccccc3)n[n+]2-c2ccccc2)cc1	3	-27	-17	30	5	-12	x	x
Cc1ccc(C)c(NC(=O)CSc2nnc(NC(=O)C3CC3)s2)c1	3	1	-1	5	-7	0	x	x
O=C(CCC(=O)OCC(=O)c1ccc(C(F)(F)F)cc1)OCC(=O)c1ccc(C(F)(F)F)cc1	4	-3	-7	-17	-10	4	x	x
COc1ccccc1NC(=O)C(C)OC(=O)c1cccc(-n2cnnn2)c1 (configuration not stated)	-11	-1	-2	7	-6	8	x	x
Nc1c(C(=O)NCC2CCCO2)c2nc3ccccc3nc2n1-c1ccccc1 (configuration not stated)	3	-1	8	60*	-2	0	27	9
Cc1cc(Br)ccc1SCC(=O)OC/C(O)=C(\C#N)c1nc2ccccc2[nH]1	-11	4	12	-3	-4	-2	x	x
CC(C)n1nnnc1SCC(=O)N1CCN(Cc2ccc3c(c2)OCCO3)CC1	x	5	6	3	x	3	x	x
CCCCCCCCCCCCCCCC[n+]1ccc(C(N)=O)cc1	9	-7	-8	73*	-4	-15	53*	8	Apaf1 inh interf=>100
